{
  "source": "ChEMBL document CHEMBL3351933",
  "about": "“Indimicins A-E, Bisindole Alkaloids from the Deep-Sea-Derived Streptomyces sp. SCSIO 03032” (J Nat Prod, 2014)",
  "key": {"[1]": {"system": "Candida albicans", "assay": "Antimicrobial activity against Candida albicans ATCC10231 by the broth microdilution method", "type": "functional"}, "[2]": {"system": "NCI-H460", "assay": "Cytotoxicity against human NCI-H460 cells by SRB assay", "type": "functional, cell-based", "method_in_brief": "(§1)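 Sulforhodamine B (SRB) cytotoxicity assay, following an earlier published protocol, run in vitro against a four-line human tumor panel: HepG2 (hepatocellular liver carcinoma), MCF7 (breast adenocarcinoma), NCI-H460 (non-small-cell lung cancer) and SF268 (glioma). IC50 values reported in μM.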"}, "[3]": {"system": "HepG2", "assay": "Cytotoxicity against human HepG2 cells by SRB assay", "type": "functional, cell-based", "method_in_brief": "as §1"}, "[4]": {"system": "Bacillus thuringiensis", "assay": "Antimicrobial activity against Bacillus thuringiensis SCSIO BT01 by the broth microdilution method", "type": "functional"}, "[5]": {"system": "MCF7", "assay": "Cytotoxicity against human MCF7 cells by SRB assay", "type": "functional, cell-based", "method_in_brief": "as §1"}, "[6]": {"system": "Escherichia coli", "assay": "Antimicrobial activity against Escherichia coli ATCC 25922 by the broth microdilution method", "type": "functional"}, "[7]": {"system": "Bacillus subtilis", "assay": "Antimicrobial activity against Bacillus subtilis SCSIO BS01 by the broth microdilution method", "type": "functional"}, "[8]": {"system": "Staphylococcus aureus", "assay": "Antimicrobial activity against Staphylococcus aureus ATCC 29213 by the broth microdilution method", "type": "functional"}},
  "note": "Activity calls are given as the source filed them. The calls are words filed in the database; no cut-off is given here.",
  "data": [
    {"molecule": "CN1c2ccc(Cl)cc2[C@@]2(C)c3c[nH]cc3-c3c([nH]c4ccc(Cl)cc34)[C@@H]12", "values": [
      {"measurement": "MIC", "setting": "[1]", "result": "> 128", "unit": "µg/mL"},
      {"measurement": "inhibition", "setting": "[2]", "result": "inactive"},
      {"measurement": "inhibition", "setting": "[3]", "result": "inactive"},
      {"measurement": "MIC", "setting": "[4]", "result": "> 128", "unit": "µg/mL"},
      {"measurement": "IC50", "setting": "[5]", "result": "> 10", "unit": "µM"},
      {"measurement": "MIC", "setting": "[6]", "result": "> 128", "unit": "µg/mL"},
      {"measurement": "MIC", "setting": "[7]", "result": "> 128", "unit": "µg/mL"},
      {"measurement": "MIC", "setting": "[8]", "result": "> 128", "unit": "µg/mL"}
    ]},
    {"molecule": "COC(=O)c1c(-c2c[nH]c3ccc(Cl)cc23)c(-c2c[nH]c3ccc(Cl)cc23)c(C(=O)OC)n1C", "values": [
      {"measurement": "MIC", "setting": "[1]", "result": "> 128", "unit": "µg/mL"},
      {"measurement": "inhibition", "setting": "[2]", "result": "inactive"},
      {"measurement": "inhibition", "setting": "[3]", "result": "inactive"},
      {"measurement": "MIC", "setting": "[4]", "result": "> 128", "unit": "µg/mL"},
      {"measurement": "IC50", "setting": "[5]", "result": "> 10", "unit": "µM"},
      {"measurement": "MIC", "setting": "[6]", "result": "> 128", "unit": "µg/mL"},
      {"measurement": "MIC", "setting": "[7]", "result": "> 128", "unit": "µg/mL"},
      {"measurement": "MIC", "setting": "[8]", "result": "> 128", "unit": "µg/mL"}
    ]},
    {"molecule": "CN1C[C@](C)(c2cn(C)cc2-c2c[nH]c3ccc(Cl)cc23)c2cc(Cl)ccc21", "values": [
      {"measurement": "MIC", "setting": "[1]", "result": "> 128", "unit": "µg/mL"},
      {"measurement": "inhibition", "setting": "[2]", "result": "inactive"},
      {"measurement": "inhibition", "setting": "[3]", "result": "inactive"},
      {"measurement": "MIC", "setting": "[4]", "result": "> 128", "unit": "µg/mL"},
      {"measurement": "IC50", "setting": "[5]", "result": "> 10", "unit": "µM"},
      {"measurement": "MIC", "setting": "[6]", "result": "> 128", "unit": "µg/mL"},
      {"measurement": "MIC", "setting": "[7]", "result": "> 128", "unit": "µg/mL"},
      {"measurement": "MIC", "setting": "[8]", "result": "> 128", "unit": "µg/mL"}
    ]},
    {"molecule": "Cc1[nH]cc2c1-c1c([nH]c3ccc(Cl)cc13)[C@H]1N(C)c3ccc(Cl)cc3[C@@]21C", "values": [
      {"measurement": "MIC", "setting": "[1]", "result": "> 128", "unit": "µg/mL"},
      {"measurement": "inhibition", "setting": "[2]", "result": "inactive"},
      {"measurement": "inhibition", "setting": "[3]", "result": "inactive"},
      {"measurement": "MIC", "setting": "[4]", "result": "> 128", "unit": "µg/mL"},
      {"measurement": "IC50", "setting": "[5]", "result": "> 10", "unit": "µM"},
      {"measurement": "MIC", "setting": "[6]", "result": "> 128", "unit": "µg/mL"},
      {"measurement": "MIC", "setting": "[7]", "result": "> 128", "unit": "µg/mL"},
      {"measurement": "MIC", "setting": "[8]", "result": "> 128", "unit": "µg/mL"}
    ]},
    {"molecule": "Cc1c2c(cn1C)[C@]1(C)c3cc(Cl)ccc3N(C)[C@@H]1c1[nH]c3ccc(Cl)cc3c1-2", "values": [
      {"measurement": "MIC", "setting": "[1]", "result": "> 128", "unit": "µg/mL"},
      {"measurement": "inhibition", "setting": "[2]", "result": "inactive"},
      {"measurement": "inhibition", "setting": "[3]", "result": "inactive"},
      {"measurement": "MIC", "setting": "[4]", "result": "> 128", "unit": "µg/mL"},
      {"measurement": "IC50", "setting": "[5]", "result": 10, "unit": "µM"},
      {"measurement": "MIC", "setting": "[6]", "result": "> 128", "unit": "µg/mL"},
      {"measurement": "MIC", "setting": "[7]", "result": "> 128", "unit": "µg/mL"},
      {"measurement": "MIC", "setting": "[8]", "result": "> 128", "unit": "µg/mL"}
    ]},
    {"molecule": "CN1c2ccc(Cl)cc2[C@@]2(C)c3cn(C)cc3-c3c([nH]c4ccc(Cl)cc34)[C@@H]12", "values": [
      {"measurement": "MIC", "setting": "[1]", "result": "> 128", "unit": "µg/mL"},
      {"measurement": "inhibition", "setting": "[2]", "result": "inactive"},
      {"measurement": "inhibition", "setting": "[3]", "result": "inactive"},
      {"measurement": "MIC", "setting": "[4]", "result": "> 128", "unit": "µg/mL"},
      {"measurement": "IC50", "setting": "[5]", "result": "> 10", "unit": "µM"},
      {"measurement": "MIC", "setting": "[6]", "result": "> 128", "unit": "µg/mL"},
      {"measurement": "MIC", "setting": "[7]", "result": "> 128", "unit": "µg/mL"},
      {"measurement": "MIC", "setting": "[8]", "result": "> 128", "unit": "µg/mL"}
    ]},
    {"molecule": "COC(=O)c1c(-c2c[nH]c3ccc(Cl)cc23)c(-c2c[nH]c3ccc(Cl)cc23)cn1C", "values": [
      {"measurement": "MIC", "setting": "[1]", "result": "> 128", "unit": "µg/mL"},
      {"measurement": "inhibition", "setting": "[2]", "result": "inactive"},
      {"measurement": "inhibition", "setting": "[3]", "result": "inactive"},
      {"measurement": "MIC", "setting": "[4]", "result": "> 128", "unit": "µg/mL"},
      {"measurement": "IC50", "setting": "[5]", "result": "> 10", "unit": "µM"},
      {"measurement": "MIC", "setting": "[6]", "result": "> 128", "unit": "µg/mL"},
      {"measurement": "MIC", "setting": "[7]", "result": "> 128", "unit": "µg/mL"},
      {"measurement": "MIC", "setting": "[8]", "result": "> 128", "unit": "µg/mL"}
    ]}
  ]
}
